This assay deals with T1, Non-lysosomal glucosylceramidase (Mus musculus) (UniProt Q69ZF3).
T1 sequence (whole entry): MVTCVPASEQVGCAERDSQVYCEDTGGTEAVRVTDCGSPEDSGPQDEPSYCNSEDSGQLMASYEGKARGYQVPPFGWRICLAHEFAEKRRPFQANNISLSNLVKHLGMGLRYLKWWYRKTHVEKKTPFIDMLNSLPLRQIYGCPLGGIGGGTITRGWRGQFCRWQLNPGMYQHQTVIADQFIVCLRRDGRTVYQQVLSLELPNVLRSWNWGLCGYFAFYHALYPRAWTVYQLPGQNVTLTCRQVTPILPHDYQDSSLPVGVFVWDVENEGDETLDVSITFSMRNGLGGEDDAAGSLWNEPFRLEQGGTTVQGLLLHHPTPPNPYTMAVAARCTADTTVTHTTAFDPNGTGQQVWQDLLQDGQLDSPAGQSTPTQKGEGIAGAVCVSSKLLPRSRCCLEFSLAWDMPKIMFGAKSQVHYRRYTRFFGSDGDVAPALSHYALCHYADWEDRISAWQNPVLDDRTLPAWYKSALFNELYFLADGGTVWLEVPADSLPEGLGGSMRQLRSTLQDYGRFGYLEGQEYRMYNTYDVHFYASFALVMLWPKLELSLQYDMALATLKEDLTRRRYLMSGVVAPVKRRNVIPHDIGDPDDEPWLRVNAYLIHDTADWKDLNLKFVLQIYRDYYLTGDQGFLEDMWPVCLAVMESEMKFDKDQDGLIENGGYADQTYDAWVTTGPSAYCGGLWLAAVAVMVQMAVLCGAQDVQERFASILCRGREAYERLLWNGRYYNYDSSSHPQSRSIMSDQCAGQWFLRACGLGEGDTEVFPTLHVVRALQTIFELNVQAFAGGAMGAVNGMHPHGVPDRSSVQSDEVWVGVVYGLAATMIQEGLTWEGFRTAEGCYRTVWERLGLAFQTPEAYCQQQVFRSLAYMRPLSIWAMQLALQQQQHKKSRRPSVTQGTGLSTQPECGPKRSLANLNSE
The assay can be described thus: Inhibition of GBA2 activity in mouse tissue homogenate at 50 uM. In a few lines:
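Mouse tissue homogenates were used to separate nonlysosomal GBA2 from lysosomal GCase β-glucosidase activity. Compounds were screened at 50 and 5 μM with 3 mM substrate. Two independent experiments, each run in duplicate.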

Structures are written as SMILES. Calls of active or inactive are those of the source. The rule behind the calls is not given here.

Consider `CCCCCCCCCN1C[C@H](O)[C@@H](O)[C@H](O)[C@H]1CO`, for which the inhibition entry is “Active”.

Values taken from ChEMBL document CHEMBL2163314, “Potent aminocyclitol glucocerebrosidase inhibitors are subnanomolar pharmacological chaperones for treating gaucher disease” (J Med Chem, 2012).
